Measurements from ChEMBL document CHEMBL4819098, “Novel 1,2,4-triazine-quinoline hybrids: The privileged scaffolds as potent multi-target inhibitors of LPS-induced inflammatory response via dual COX-2 and 15-LOX inhibition” (Eur J Med Chem, 2021).
pIC50: −log10 of the molar value.

Legend:
[1] = target: T1, Prostaglandin G/H synthase 2 (Ovis aries, UniProt P79208); assay: Inhibition of ovine COX-2 by EIA
T1 sequence (P79208 whole entry): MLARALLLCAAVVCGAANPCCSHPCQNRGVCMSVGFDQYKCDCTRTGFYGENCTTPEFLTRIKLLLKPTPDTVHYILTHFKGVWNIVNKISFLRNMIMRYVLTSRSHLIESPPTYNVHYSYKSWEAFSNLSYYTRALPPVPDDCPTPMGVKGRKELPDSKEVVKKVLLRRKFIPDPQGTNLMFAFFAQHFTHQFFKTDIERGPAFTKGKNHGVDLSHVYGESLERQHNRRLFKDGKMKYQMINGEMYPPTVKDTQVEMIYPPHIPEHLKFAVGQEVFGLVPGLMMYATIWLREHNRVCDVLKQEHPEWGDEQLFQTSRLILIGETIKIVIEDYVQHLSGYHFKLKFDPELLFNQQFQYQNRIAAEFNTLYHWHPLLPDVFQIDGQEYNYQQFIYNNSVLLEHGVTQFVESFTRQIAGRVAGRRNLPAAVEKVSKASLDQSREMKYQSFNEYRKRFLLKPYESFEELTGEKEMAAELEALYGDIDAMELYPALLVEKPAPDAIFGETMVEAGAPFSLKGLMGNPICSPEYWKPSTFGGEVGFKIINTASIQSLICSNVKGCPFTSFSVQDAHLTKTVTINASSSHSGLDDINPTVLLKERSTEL

[2] = target: T2, Prostaglandin G/H synthase 1 (Ovis aries, UniProt P05979); assay: Inhibition of ovine COX-1 by EIA
T2 sequence (P05979 whole entry): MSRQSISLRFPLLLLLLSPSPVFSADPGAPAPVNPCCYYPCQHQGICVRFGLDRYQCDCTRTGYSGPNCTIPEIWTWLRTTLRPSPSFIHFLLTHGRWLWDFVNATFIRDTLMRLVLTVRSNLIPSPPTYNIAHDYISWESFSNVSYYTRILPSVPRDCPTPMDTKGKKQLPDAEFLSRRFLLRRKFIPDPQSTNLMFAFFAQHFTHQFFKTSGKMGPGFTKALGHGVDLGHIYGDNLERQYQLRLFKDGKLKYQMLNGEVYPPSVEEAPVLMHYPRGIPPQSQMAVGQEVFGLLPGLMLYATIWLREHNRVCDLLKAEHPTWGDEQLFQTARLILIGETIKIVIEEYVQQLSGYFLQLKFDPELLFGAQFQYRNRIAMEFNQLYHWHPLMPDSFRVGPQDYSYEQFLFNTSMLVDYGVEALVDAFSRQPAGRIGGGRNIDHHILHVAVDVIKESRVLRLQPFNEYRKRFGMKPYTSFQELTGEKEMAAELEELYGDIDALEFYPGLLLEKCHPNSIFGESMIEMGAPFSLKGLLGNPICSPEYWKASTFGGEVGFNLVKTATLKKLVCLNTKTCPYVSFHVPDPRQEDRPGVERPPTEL

[3] = target: T2, Prostaglandin G/H synthase 1; assay: Inhibition of ovine COX-1 using arachidonic acid as substrate preincubated with enzyme for 5 mins followed by incubation with substrate for 5 mins by colorimetric analysis
[4] = target: T1, Prostaglandin G/H synthase 2; assay: Inhibition of ovine COX-2 using arachidonic acid as substrate preincubated with enzyme for 5 mins followed by incubation with substrate for 5 mins by colorimetric analysis
[5] = Inhibition of soybean 5-LOX; set-up: species or system Glycine max
[6] = target: T3, Prostaglandin G/H synthase 2 (Homo sapiens, UniProt P35354); assay: Inhibition of human recombinant COX-2 using arachidonic acid as substrate preincubated with enzyme for 20 mins followed by incubation with substrate for 2 mins by ADPH based fluorometric analysis
T3 sequence (P35354 whole entry): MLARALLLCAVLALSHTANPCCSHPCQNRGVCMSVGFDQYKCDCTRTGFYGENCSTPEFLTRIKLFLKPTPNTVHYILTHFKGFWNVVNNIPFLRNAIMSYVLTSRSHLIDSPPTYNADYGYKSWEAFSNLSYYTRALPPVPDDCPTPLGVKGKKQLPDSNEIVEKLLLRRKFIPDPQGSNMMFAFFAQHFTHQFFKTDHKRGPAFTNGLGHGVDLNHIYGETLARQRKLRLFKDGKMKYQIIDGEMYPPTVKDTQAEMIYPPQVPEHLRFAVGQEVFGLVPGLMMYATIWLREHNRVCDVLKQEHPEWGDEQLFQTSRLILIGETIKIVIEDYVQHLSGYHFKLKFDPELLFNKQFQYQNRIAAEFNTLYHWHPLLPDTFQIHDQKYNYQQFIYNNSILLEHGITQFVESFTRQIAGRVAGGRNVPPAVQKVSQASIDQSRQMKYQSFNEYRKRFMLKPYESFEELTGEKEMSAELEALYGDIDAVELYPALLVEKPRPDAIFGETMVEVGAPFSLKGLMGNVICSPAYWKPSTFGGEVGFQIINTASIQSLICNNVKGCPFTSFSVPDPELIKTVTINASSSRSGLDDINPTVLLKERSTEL

[7] = target: T2, Prostaglandin G/H synthase 1; assay: Inhibition of ovine COX-1 using arachidonic acid as substrate preincubated with enzyme for 20 mins followed by incubation with substrate for 2 mins by ADPH based fluorometric analysis
[8] = Inhibition of soybean 15-LOX using linolenic acid as substrate by spectrophotometric analysis; set-up: species or system Glycine max
[9] = target: T4, Prostaglandin G/H synthase 2 (Homo sapiens) (UniProt P35354); assay: Inhibition of COX-2 in human whole blood assessed as reduction in PGE2 production at 10 uM measured after 24 hrs by EIA; format: tissue-based
T4 sequence (whole entry): T3 sequence (P35354 whole entry)

[10] = target: COX-1 (Prostaglandin G/H synthase 1) (Homo sapiens, UniProt P23219); assay: Inhibition of COX-1 in human whole blood assessed as reduction in thromboxane B2 production at 10 uM measured after 1 hr by EIA; format: tissue-based
[11] = target: T2, Prostaglandin G/H synthase 1; assay: Inhibition of ovine COX-1 by colorimetric analysis
[12] = Selectivity index, ratio of IC50 for ovine COX-1 to IC50 for human recombinant COX-2
Method in brief: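 Enzyme kit assay with ovine COX-1 and human recombinant COX-2. IC50 determined from three replicates. Selectivity index taken as IC50(COX-1)/IC50(COX-2).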

RAW264.7 [13] = assay: Inhibition of LPS-induced 15(S)-HETE production in mouse RAW264.7 cells preincubated for 2 hrs followed by LPS stimulation and measured after 20 hrs by ELISA; format: functional, cell-based
RAW264.7 [14] = assay: Potency index, ratio of celecoxib IC50 to test compound IC50 for inhibition of LPS-induced IL-6 production in mouse RAW264.7 cells preincubated for 2 hrs followed by LPS stimulation and measured after 20 hrs by ELISA; format: functional; details: time 22 hrs
RAW264.7 [15] = assay: (§1) Antioxidant activity in mouse RAW264.7 cells assessed as inhibition of LPS-induced intracellular ROS production preincubated for 2 hrs followed by LPS stimulation and measured after 20 hrs by DCFH-DA staining based fluorescence analysis; format: functional, cell-based
[16] = target: T2, Prostaglandin G/H synthase 1; assay: Inhibition of ovine COX-1 using arachidonic acid as substrate preincubated with enzyme for 5 mins followed by substrate addition by colorimetric analysis
RAW264.7 [17] = assay: Potency index, ratio of diclofenac sodium IC50 to test compound IC50 for inhibition of LPS-induced IL-6 production in mouse RAW264.7 cells preincubated for 2 hrs followed by LPS stimulation and measured after 20 hrs by ELISA; format: functional; details: time 22 hrs
[18] = target: T4, Prostaglandin G/H synthase 2 (Homo sapiens); assay: Potency index, ratio of diclofenac sodium IC50 to test compound IC50 for human recombinant COX-2 using arachidonic acid as substrate preincubated with enzyme for 5 mins followed by substrate addition by colorimetric analysis
RAW264.7 [19] = assay: as §1, with “Potency index, ratio of celecoxib IC50 to test compound IC50 for antioxidant” for “Antioxidant”; format: functional; details: time 22 hrs
RAW264.7 [20] = assay: Potency index, ratio of celecoxib IC50 to test compound IC50 for inhibition of LPS-induced 15(S)-HETE production in mouse RAW264.7 cells preincubated for 2 hrs followed by LPS stimulation and measured after 20 hrs by ELISA; format: functional; details: time 22 hrs
RAW264.7 [21] = assay: Inhibition of LPS-induced IL-6 production in mouse RAW264.7 cells preincubated for 2 hrs followed by LPS stimulation and measured after 20 hrs by ELISA; format: functional, cell-based
RAW264.7 [22] = assay: Cytotoxicity against mouse RAW264.7 cells assessed as reduction in cell viability by MTS assay; format: cell-based
Method in brief: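 RAW 264.7 macrophage viability at the tested concentrations measured by MTS assay.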

[23] = Inhibition of soybean 15-LOX using arachidonic acid or linolenic acid as substrate in presence of hydrogen peroxide incubated for 5 mins by colorimetric analysis; set-up: species or system Glycine max
[24] = target: T3, Prostaglandin G/H synthase 2; assay: Inhibition of human recombinant COX-2 using arachidonic acid as substrate preincubated with enzyme for 5 mins followed by substrate addition by colorimetric analysis
RAW264.7 [25] = assay: Inhibition of LPS-induced TNFalpha production in mouse RAW264.7 cells preincubated for 2 hrs followed by LPS stimulation and measured after 20 hrs by ELISA; format: functional, cell-based
[26] = target: T3, Prostaglandin G/H synthase 2; assay: Inhibition of COX-2 (unknown origin) using arachidonic acid as substrate preincubated with enzyme for 1 min followed by substrate addition by fluorometric analysis

COX-1 (Prostaglandin G/H synthase 1), sequence (P23219 whole entry): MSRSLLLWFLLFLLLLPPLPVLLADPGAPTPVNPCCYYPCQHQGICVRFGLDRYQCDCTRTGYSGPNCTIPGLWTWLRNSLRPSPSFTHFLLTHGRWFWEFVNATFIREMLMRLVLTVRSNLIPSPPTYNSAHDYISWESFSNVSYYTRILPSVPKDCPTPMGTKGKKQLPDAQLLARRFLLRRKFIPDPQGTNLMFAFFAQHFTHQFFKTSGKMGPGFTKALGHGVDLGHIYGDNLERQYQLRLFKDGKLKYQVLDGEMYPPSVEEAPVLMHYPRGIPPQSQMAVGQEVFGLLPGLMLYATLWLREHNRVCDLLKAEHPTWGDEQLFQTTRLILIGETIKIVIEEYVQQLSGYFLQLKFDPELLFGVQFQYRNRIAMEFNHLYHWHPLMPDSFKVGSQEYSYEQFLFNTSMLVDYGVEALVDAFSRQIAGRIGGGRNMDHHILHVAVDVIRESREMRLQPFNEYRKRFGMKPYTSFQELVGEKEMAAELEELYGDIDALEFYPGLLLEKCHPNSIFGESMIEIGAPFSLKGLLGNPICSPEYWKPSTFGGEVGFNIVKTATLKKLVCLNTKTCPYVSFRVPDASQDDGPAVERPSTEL

In the case of `CCOC(=O)c1cnn(C(=O)c2cc(-c3ccc(Cl)cc3)nc3ccc(OC)cc23)c1N`, the pIC50 [1] was 6.59 and the pIC50 [2] was less than 4.30.

In the case of `COc1ccc(-c2nn(-c3ccc(Cl)cc3)cc2/C=C/c2cc(C(=O)N3CCOCC3)c3cc(Cl)ccc3n2)cc1`, the pIC50 [3] was 4.94, the pIC50 [4] was 7.00 and the pIC50 [5] was 5.73.

With `COc1ccc(-c2cc(-c3nnc(SC/C(=N/O)c4ccccc4)n3-c3ccccc3)c3ccccc3n2)cc1` the pIC50 [6] was 5.80 and the pIC50 [7] was 6.32.

`COc1ccc(C2=C(c3ccc(OC)cc3)NNC(N/N=C/c3ccc(F)cc3)=N2)cc1` showed a pIC50 [8] of 3.91, an inhibition [9] of 72% and an inhibition at 1 h, 10 µM [10] of 69%.

`COc1ccc(/C=C2\N=C(c3cccnc3)N(c3ccccc3)NC2=O)cc1` showed a pIC50 [11] of 7.00.

In the case of `O=c1c(Cc2ccccc2)n[nH]c(=S)n1/N=C/c1cc2cc(OCc3ccccc3)ccc2nc1O`, the Ratio IC50 [12] was 266, the pIC50 (RAW264.7 [13]) was 6.77 and the “Ratio IC50” value (RAW264.7 [14]) was 1.5. For the same molecule, the pIC50 (RAW264.7 [15]) was 5.99, the pIC50 [16] was 4.90 and the Ratio IC50 (RAW264.7 [17]) was 1.7. The Ratio IC50 [18] was 17.9, the “Ratio IC50” value (RAW264.7 [19]) was 11 and the “Ratio IC50” value (RAW264.7 [20]) was 43. The pIC50 (RAW264.7 [21]) was 5.11, the Activity (RAW264.7 [22]) was “Non-Toxic” and the pIC50 [23] was 5.74. For the same molecule, the pIC50 [24] was 7.33 and the pIC50 (RAW264.7 [25]) was 4.72.

`COc1ccc2ccc(F)c(CC(=O)N/N=C/c3ccc(C(F)(F)F)cc3)c2n1` showed a pIC50 [26] of 6.89.
